# Laboratory results: ChEMBL document CHEMBL1123812, “Pyrroloisoquinoline antidepressants. 2. In-depth exploration of structure-activity relationships” (J Med Chem, 1987)
# Active and inactive are the calls of the source.
# Legend:
# [1] = biological target: Sodium-dependent dopamine transporter (Rattus norvegicus, UniProt P23977); assay: Inhibition of the uptake of tritiated dopamine (DA) in rat synaptosomes; assay type: subcellular, Brain
# [2] = biological target: Sodium-dependent serotonin transporter (Rattus norvegicus) (UniProt P31652); assay: Inhibition of tritiated serotonin(5-HT) uptake at 0.1 uM concentration; assay type: functional
# Sodium-dependent serotonin transporter (Rattus norvegicus), sequence (P31652 whole entry): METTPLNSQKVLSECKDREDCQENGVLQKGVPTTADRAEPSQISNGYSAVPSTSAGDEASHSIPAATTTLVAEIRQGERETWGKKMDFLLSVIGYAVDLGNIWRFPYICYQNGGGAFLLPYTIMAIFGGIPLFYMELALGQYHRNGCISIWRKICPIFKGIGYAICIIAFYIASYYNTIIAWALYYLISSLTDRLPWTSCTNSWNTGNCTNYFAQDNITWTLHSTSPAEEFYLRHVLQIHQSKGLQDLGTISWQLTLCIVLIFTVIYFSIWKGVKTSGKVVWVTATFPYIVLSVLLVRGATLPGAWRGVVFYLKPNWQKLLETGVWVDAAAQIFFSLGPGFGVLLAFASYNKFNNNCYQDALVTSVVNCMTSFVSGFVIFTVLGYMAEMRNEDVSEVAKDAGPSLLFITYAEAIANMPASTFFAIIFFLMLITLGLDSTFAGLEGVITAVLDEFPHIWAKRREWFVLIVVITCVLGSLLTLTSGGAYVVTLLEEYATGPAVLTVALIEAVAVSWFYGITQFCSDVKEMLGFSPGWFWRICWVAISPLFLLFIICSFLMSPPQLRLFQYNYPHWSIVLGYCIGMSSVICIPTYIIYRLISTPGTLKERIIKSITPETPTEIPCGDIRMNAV
# Method in brief: (§1)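 Male Wistar rat brain synaptosomes (P2 fraction): hypothalamus for NE, striatum for DA, cerebral cortex for 5-HT. Buffer is Tris- or HEPES-buffered salt medium with glucose, ascorbate and nialamide, pH 7.4 at 37 °C. Preincubated 10 min at 37 °C with compound. Uptake started with [3H]NE 100–300 nM, [3H]DA 50–300 nM or [3H]5-HT 100–200 nM, incubated 3 min (DA) or 6–10 min (NE, 5-HT). Blanks held on ice. Filtered, counted by scintillation.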
# [3] = tested on: Mus musculus; assay: Ability to antagonise intraperitoneal dose; inactive (<10% antagonism) at 30 mg/kg is represented as I-30.; assay type: functional, organism-based; parameters: dose 30 mg/kg
# Method in brief: (§2)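 Nonfasted male Swiss Webster mice, 18–24 g, ten per dose level and in saline controls. Test compound given ip 30 min before tetrabenazine 32 mg/kg ip; dose expressed as free base. Motor activity and ptosis scored. Control response ≤90% corrected by Abbott's formula.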
# [4] = biological target: D(2) dopamine receptor (Rattus norvegicus, UniProt P61169); assay: Binding affinity towards Dopamine receptor D2
# D(2) dopamine receptor, sequence (P61169 whole entry): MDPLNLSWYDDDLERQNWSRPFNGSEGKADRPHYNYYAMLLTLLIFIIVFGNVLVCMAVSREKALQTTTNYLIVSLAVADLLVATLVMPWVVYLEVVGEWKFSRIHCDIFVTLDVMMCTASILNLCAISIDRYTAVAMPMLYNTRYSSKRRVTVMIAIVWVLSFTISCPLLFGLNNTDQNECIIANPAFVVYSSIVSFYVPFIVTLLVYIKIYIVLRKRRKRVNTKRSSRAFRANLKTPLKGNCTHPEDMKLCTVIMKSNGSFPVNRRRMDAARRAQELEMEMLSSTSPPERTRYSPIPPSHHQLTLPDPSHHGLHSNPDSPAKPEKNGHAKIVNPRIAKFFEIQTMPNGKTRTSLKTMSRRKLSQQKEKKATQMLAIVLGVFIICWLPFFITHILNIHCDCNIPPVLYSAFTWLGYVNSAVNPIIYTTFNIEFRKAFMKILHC
# [5] = organism: Rattus norvegicus; assay: Ability to inhibit the uptake of tritiated norepinephrine (NE) at 0.1 uM concentration; assay type: functional; method in brief: as §1
# [6] = tested on: Mus musculus; assay: Ability to antagonise intraperitoneal administration; weakly active (>=10% and <=30% antagonism) at 30 mg/kg is represented as >30; assay type: functional; settings: ip; method in brief: as §2
# [7] = organism: Mus musculus; assay: Gross behavioral effects ascertained in mice; C indicates overt convulsant; assay type: functional, organism-based
# Method in brief: (§3)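 Male Swiss Webster mice, 18–24 g, three per dose, given ip doses of 1, 3, 10, 30, 100 and 300 mg/kg. Observed for gross behavior and held for 4 days. Scored as weak (W), stimulant (S), depressant (D) or convulsant (C).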
# [8] = biological target: D(1A) dopamine receptor (Rattus norvegicus, UniProt P18901); assay: Binding affinity towards Dopamine receptor D1
# D(1A) dopamine receptor, sequence (P18901 whole entry): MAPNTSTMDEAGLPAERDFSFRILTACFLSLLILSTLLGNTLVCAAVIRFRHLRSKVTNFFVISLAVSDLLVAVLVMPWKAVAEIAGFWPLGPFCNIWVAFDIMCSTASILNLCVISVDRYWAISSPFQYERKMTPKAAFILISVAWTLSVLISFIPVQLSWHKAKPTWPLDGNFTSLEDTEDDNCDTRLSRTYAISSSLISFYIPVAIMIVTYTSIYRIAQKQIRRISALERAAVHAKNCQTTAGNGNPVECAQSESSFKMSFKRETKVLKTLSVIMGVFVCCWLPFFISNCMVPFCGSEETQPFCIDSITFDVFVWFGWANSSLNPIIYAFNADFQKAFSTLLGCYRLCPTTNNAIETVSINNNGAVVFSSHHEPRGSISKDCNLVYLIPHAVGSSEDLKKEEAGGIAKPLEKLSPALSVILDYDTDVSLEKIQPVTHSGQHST
# [9] = biological target: Adrenergic receptor alpha-2 (Rattus norvegicus) (UniProt P22086+P19328+P22909); assay: Binding affinity towards alpha-2 adrenergic receptor at 1.0 uM concentration; assay type: protein assay
# [10] = biological target: T1, Adrenergic receptor alpha-1 (Rattus norvegicus, UniProt P15823+P23944+P43140); assay: Binding affinity towards alpha-1 adrenergic receptor; assay type: protein assay
# T1 sequence (P15823 whole entry): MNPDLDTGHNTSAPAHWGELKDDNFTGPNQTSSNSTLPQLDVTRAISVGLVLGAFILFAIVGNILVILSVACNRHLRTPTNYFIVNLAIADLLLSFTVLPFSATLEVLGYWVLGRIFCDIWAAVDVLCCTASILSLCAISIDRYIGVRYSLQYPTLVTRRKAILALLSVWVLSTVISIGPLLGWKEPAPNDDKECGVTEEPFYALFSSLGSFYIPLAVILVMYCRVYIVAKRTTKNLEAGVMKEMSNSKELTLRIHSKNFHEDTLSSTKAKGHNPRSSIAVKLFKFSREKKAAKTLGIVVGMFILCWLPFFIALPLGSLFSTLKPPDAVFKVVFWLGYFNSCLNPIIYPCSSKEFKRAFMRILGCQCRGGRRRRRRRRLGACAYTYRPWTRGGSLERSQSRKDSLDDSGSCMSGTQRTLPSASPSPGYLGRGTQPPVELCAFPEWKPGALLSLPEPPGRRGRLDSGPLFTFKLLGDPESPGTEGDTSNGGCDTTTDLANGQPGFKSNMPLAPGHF
# T1 sequence (P23944 whole entry): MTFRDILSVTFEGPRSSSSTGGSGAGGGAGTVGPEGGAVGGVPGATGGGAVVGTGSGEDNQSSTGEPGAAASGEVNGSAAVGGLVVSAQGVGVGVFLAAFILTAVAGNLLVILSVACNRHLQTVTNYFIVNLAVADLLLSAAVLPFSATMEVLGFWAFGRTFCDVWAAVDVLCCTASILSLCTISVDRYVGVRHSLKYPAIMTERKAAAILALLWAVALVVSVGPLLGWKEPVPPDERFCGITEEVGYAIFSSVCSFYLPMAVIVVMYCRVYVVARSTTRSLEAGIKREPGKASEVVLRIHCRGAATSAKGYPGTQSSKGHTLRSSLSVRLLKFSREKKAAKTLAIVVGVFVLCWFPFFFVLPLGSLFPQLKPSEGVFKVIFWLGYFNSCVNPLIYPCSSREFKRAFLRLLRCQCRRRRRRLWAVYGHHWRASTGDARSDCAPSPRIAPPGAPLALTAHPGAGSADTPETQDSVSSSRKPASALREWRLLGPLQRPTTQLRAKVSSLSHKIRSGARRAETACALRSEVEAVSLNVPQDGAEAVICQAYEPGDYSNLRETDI
# T1 sequence (P43140 whole entry): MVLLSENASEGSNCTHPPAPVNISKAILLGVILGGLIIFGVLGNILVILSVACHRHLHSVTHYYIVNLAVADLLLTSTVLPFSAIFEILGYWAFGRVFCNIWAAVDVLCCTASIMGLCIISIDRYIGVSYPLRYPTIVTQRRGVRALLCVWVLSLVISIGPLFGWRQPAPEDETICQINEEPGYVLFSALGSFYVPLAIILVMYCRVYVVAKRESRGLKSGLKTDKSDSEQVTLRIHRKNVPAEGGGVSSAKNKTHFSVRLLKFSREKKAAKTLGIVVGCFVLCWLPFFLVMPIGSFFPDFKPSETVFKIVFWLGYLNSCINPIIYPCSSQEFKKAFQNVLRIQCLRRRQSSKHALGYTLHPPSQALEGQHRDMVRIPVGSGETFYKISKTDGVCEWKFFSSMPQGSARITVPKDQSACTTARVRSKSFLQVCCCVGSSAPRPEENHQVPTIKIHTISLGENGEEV
# [11] = biological target: Serotonin 2 (5-HT2) receptor (Rattus norvegicus, UniProt P30994+P08909+P14842); assay: Binding affinity towards 5-hydroxytryptamine 2 receptor; assay type: protein assay
# [12] = biological target: Norepinephrine transporter (Rattus norvegicus, UniProt Q9WTR4); assay: Inhibition of uptake of tritiated norepinephrine (NE) in rat synaptosomes; assay type: subcellular, Brain
# Norepinephrine transporter, sequence (Q9WTR4 whole entry): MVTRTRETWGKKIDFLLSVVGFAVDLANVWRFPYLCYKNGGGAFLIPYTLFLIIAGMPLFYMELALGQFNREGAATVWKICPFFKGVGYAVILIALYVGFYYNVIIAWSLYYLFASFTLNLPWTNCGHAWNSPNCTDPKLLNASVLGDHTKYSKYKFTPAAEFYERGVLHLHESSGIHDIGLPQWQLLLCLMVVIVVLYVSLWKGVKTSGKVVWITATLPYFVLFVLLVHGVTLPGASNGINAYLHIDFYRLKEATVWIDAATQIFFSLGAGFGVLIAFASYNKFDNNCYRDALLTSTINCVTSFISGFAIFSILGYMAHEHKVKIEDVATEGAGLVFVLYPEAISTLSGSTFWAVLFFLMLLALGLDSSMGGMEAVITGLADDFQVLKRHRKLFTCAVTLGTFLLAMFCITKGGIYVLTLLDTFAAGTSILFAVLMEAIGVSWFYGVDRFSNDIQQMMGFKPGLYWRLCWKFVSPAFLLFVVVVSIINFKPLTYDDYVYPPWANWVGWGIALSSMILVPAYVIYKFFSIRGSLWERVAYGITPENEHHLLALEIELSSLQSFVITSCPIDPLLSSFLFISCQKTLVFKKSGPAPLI
# [13] = organism: Mus musculus; assay: Antagonism of tetrabenazine (TBZ)-induced depression measured in mice by motor activity; assay type: functional; settings: Mus musculus; read-out: ED50; method in brief: as §2
# [14] = biological target: Muscarinic acetylcholine receptor (Rattus norvegicus) (UniProt P08482+P08483+P08485+P08911+P10980); assay: Binding affinity towards Muscarinic acetylcholine receptor at 1.0 uM concentration; assay type: protein assay
# [15] = biological target: Serotonin 1 (5-HT1) receptor (Rattus norvegicus) (UniProt P28564+P30940+P19327+P28565); assay: Binding affinity towards serotonin S1 receptor at 1.0 uM; assay type: protein assay
# Method in brief: (§4)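 Rat brain crude synaptic membranes in 20 mM NaHEPES pH 7.5. Ligands: α1 cortex […] 0.4 nM, nonspecific with (-)-NE 100 μM, 30 min at 25 °C. […] D2 striatum [3H]spiperone 0.05 nM with (+)-butaclamol 1 μM, 45 min at 37 °C. S1 cortex [3H]5-HT 1 nM plus glutathione and MgCl2, with 5-HT 10 μM, 20 min at 37 °C. […] Samples filtered on GF/B and counted.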
# [16] = organism: Mus musculus; assay: Antagonism of tetrabenazine (TBZ)-induced depression in mice measured for ptosis; assay type: functional; settings: Mus musculus; read-out: ED50; method in brief: as §2
# [17] = organism: Mus musculus; assay: Gross behavioral effects ascertained in mice; W indicates weak stimulant or depressant activity of little significance.; assay type: functional, organism-based; method in brief: as §3
# [18] = biological target: Sodium-dependent dopamine transporter (Rattus norvegicus) (UniProt P23977); assay: Ability to inhibit the uptake of [3H]dopamine (DA) 0.1 uM concentration at rat brain synaptosomes; assay type: functional, subcellular; method in brief: as §1
# Sodium-dependent dopamine transporter (Rattus norvegicus), sequence (P23977 whole entry): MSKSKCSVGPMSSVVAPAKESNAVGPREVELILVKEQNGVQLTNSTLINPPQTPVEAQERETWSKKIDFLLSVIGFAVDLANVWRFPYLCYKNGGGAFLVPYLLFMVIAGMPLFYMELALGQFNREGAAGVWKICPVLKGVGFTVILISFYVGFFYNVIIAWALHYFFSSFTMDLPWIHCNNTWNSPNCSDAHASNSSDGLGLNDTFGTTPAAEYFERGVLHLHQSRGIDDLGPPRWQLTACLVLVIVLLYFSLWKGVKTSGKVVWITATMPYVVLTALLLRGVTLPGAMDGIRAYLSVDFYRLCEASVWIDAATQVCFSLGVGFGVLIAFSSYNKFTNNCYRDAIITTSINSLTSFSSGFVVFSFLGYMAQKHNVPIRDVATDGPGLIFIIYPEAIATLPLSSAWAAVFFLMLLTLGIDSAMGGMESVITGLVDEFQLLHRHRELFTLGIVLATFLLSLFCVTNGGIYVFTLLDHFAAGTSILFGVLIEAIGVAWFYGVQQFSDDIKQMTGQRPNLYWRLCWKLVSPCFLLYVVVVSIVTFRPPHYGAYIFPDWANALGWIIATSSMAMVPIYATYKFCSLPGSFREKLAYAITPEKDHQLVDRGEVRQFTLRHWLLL
# [19] = tested on: Mus musculus; assay: (§5) Ability to antagonise intraperitoneal dose; inactive (<10% antagonism) at 30 mgjkg is represented as I-30.; assay type: functional, organism-based; method in brief: as §2
# [20] = biological target: Norepinephrine transporter (Rattus norvegicus) (UniProt Q9WTR4); assay: Ability to inhibit the uptake of [3H]norepinephrine (NE) 0.1 uM concentration at rat brain synaptosomes; assay type: functional, subcellular; method in brief: as §1
# Norepinephrine transporter (Rattus norvegicus), sequence (Q9WTR4 as listed by the source): as the sequence (Q9WTR4 whole entry) above
# [21] = biological target: Sodium-dependent serotonin transporter (Rattus norvegicus) (UniProt P31652); assay: Ability to inhibit the uptake of [3H]- serotonin(5-HT) 0.1 uM concentration at rat brain synaptosomes; assay type: functional, subcellular; method in brief: as §1
# [22] = organism: Mus musculus; assay: Gross behavioral effects ascertained in mice; W/C indicates weak stimulant or depressant activity of little significance/ overt convulsant; assay type: functional, organism-based
# Method in brief: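 Male Swiss Webster albino mice, 18–24 g, three per dose, given ip 1, 3, 10, 30, 100 and 300 mg/kg. Gross behaviour observed and held 4 days. Estimated LD50 range from lethality count on day 4. Scored as weak stimulant/depressant, significant stimulant, significant depressant or overt convulsant.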
# [23] = tested on: Mus musculus; assay: as §5; assay type: functional, organism-based; method in brief: as §2; remark: listed apart in the source
# [24] = biological target: Serotonin 2 (5-HT2) receptor (Rattus norvegicus) (UniProt P30994+P08909+P14842); assay: Binding affinity towards 5-hydroxytryptamine 2 receptor at 1.0 uM concentration; assay type: protein assay; method in brief: as §4
# Serotonin 2 (5-HT2) receptor (Rattus norvegicus), sequence (P08909 whole entry, looked up): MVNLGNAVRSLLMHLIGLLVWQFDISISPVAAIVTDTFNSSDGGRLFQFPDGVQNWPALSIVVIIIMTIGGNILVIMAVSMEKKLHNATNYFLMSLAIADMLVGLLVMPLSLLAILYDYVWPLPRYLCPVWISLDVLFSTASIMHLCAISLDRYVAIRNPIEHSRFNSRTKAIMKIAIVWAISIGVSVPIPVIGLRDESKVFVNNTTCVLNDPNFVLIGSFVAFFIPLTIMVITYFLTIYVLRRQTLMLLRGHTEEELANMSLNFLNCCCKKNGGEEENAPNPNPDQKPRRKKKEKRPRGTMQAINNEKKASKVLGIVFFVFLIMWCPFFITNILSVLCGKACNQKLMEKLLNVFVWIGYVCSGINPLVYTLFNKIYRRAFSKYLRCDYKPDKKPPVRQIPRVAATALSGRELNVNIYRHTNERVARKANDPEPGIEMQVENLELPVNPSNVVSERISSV
# Serotonin 2 (5-HT2) receptor (Rattus norvegicus), sequence (P14842 whole entry, looked up): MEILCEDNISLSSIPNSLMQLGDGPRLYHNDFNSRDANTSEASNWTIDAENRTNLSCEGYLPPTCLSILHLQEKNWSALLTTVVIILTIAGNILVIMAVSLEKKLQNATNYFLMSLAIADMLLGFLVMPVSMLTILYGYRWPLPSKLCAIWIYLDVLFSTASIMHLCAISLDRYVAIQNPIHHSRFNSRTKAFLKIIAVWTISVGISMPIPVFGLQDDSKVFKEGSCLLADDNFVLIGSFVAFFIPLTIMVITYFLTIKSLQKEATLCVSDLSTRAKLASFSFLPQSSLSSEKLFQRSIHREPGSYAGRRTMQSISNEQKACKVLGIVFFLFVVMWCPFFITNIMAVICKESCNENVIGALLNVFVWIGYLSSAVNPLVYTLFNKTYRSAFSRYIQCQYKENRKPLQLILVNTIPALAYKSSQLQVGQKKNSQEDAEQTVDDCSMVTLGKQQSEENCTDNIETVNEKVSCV
# Serotonin 2 (5-HT2) receptor (Rattus norvegicus), sequence (P30994 whole entry, looked up): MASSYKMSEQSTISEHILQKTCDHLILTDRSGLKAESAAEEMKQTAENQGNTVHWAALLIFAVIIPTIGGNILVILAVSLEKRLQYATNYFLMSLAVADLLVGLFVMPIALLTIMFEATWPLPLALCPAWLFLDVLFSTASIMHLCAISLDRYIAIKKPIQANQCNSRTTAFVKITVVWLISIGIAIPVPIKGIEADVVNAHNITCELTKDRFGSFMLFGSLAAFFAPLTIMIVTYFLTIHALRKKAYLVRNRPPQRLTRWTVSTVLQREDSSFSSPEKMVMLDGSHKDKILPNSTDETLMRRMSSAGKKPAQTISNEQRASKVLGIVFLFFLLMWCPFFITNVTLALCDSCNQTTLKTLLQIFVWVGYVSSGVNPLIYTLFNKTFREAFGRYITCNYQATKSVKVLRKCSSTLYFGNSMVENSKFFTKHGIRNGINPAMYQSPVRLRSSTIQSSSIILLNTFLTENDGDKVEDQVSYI
# [25] = organism: Mus musculus; assay: Gross behavioral effects ascertained in mice; S indicates significant stimulant properties.; assay type: functional, organism-based; method in brief: as §3
# [26] = biological target: D(2) dopamine receptor (Rattus norvegicus) (UniProt P61169); assay: Binding affinity towards dopamine receptor D2 at 1.0 uM concentration; method in brief: as §4
# D(2) dopamine receptor (Rattus norvegicus), sequence (P61169 whole entry): as the sequence (P61169 whole entry) above
# [27] = organism: Rattus norvegicus; assay: Ability to inhibit the uptake of tritiated dopamine (DA) 1 uM concentration; assay type: functional
# Method in brief: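 Rat brain synaptosomal [3H]dopamine uptake: striatal P2 fraction, test compound at 1.00 μM. Preincubated at 37 °C, then 50–300 nM [3H]DA for 3 min. Blanks on ice. Filtration and scintillation counting; percent inhibition of control uptake.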
# Sodium-dependent dopamine transporter, sequence (P23977 whole entry): as the sequence (P23977 whole entry) above
smiles,measurement,setting,value
Br.COc1cc2c(cc1OC)[C@@H]1CCCN1C[C@H]2c1ccccc1,Ki,[1],106 nM
same,inhibition,[2],10%
same,ED50,[3],inactive
same,Ki,[4],400 nM
same,Inhibition,[5],16%
same,ED50 at 30 mg/kg,[6],> 30 mg/kg
same,behavior,[7],Convulsant
same,Ki,[8],452 nM
Br.Fc1ccc([C@@H]2CN3CCC[C@@H]3c3cc(F)ccc32)cc1,inhibition,[9],25%
same,Ki,[1],7.7 nM
same,Ki,[10],536 nM
same,Ki,[11],7.4 nM
same,Ki,[4],241 nM
same,Ki,[12],0.55 nM
same,ED50,[13],> 30 mg/kg
same,inhibition,[14],0%
same,inhibition,[15],-6%
same,ED50,[16],0.05 mg/kg
same,Ki,[8],183 nM
same,behavior,[17],Partial stimulant
c1ccc([C@@]23CCCN2CCc2ccccc23)cc1,inhibition,[18],0%
same,ED50,[13],> 60 mg/kg
same,ED50,[19],inactive
same,inhibition,[20],4%
same,inhibition,[21],4%
same,behavior,[22],Weak/Overt convulsant
F[C@@]1(c2ccccc2)CN2CCC[C@H]2c2ccccc21,Ki,[12],~100 nM
same,inhibition,[18],22%
same,ED50,[13],> 30 mg/kg
same,ED50 at 30 mg/kg,[6],> 30 mg/kg
same,inhibition,[21],-3%
same,behavior,[22],Weak/Overt convulsant
C[C@@]12CCCN1C[C@H](c1ccccc1)c1ccccc12,Ki,[1],40 nM
same,Ki,[12],24 nM
same,ED50,[13],9.2 mg/kg
same,ED50,[16],3.8 mg/kg
same,behavior,[22],Weak/Overt convulsant
c1ccc([C@@H]2CN3CC[C@@H]4CCCC[C@@]43c3ccccc32)cc1,ED50,[23],inactive
same,inhibition,[18],33%
same,ED50,[19],inactive
same,inhibition,[20],0%
same,inhibition,[21],4%
same,behavior,[17],Weak
Cl.c1ccc([C@@H]2CN3CCC[C@H]3c3ccccc32)cc1,Ki,[1],160 nM
same,ED50 at 30 mg/kg,[6],> 30 mg/kg
O=[N+]([O-])c1ccc([C@@H]2CN3CCC[C@H]3c3ccccc32)cc1,inhibition,[18],21%
same,ED50,[13],> 30 mg/kg
same,ED50 at 30 mg/kg,[6],> 30 mg/kg
same,inhibition,[20],10%
same,inhibition,[21],25%
same,behavior,[17],Weak
C[C@H]1[C@@H](c2ccccc2)c2ccccc2[C@@H]2CCCN21,inhibition,[18],3%
same,ED50,[13],> 60 mg/kg
same,ED50,[19],inactive
same,inhibition,[20],0%
same,inhibition,[21],3%
same,behavior,[17],Weak
Br.Oc1cc2c(cc1O)[C@H]1CCCN1C[C@H]2c1ccccc1,inhibition,[24],46%
same,inhibition,[9],21%
same,behavior,[25],Stimulant
same,Ki,[1],43.5 nM
same,Ki,[10],87 nM
same,Ki,[12],10.5 nM
same,ED50,[13],0.87 mg/kg
same,inhibition,[14],0%
same,inhibition,[26],20%
same,ED50,[16],0.53 mg/kg
same,Ki,[8],106 nM
c1ccc2c(c1)CCN1CCC[C@@H]21,ED50,[23],inactive
same,ED50,[3],inactive
same,inhibition,[20],1%
same,Inhibition,[27],18%
same,inhibition,[21],-10%
same,behavior,[22],Weak/Overt convulsant
